Experiments:
p97-p47 complex [1] = molecular target: T1, p97-p47 complex (Homo sapiens, UniProt P55072); conditions: cited from earlier work; for inhibition of the p97-p47 complex compared to p97 alone, in words: Figure 1 legend, earlier work of the authors; for fold decrease in potency caused by p47 (p97-p47 complex versus p97): previously found by the authors
D1-active mutant (E578Q) [2] = molecular target: T2, D1-active mutant (E578Q) (Homo sapiens, UniProt P55072, E578Q); conditions: previous studies of the authors; cited from earlier work
T2 sequence (P55072 whole entry E578Q): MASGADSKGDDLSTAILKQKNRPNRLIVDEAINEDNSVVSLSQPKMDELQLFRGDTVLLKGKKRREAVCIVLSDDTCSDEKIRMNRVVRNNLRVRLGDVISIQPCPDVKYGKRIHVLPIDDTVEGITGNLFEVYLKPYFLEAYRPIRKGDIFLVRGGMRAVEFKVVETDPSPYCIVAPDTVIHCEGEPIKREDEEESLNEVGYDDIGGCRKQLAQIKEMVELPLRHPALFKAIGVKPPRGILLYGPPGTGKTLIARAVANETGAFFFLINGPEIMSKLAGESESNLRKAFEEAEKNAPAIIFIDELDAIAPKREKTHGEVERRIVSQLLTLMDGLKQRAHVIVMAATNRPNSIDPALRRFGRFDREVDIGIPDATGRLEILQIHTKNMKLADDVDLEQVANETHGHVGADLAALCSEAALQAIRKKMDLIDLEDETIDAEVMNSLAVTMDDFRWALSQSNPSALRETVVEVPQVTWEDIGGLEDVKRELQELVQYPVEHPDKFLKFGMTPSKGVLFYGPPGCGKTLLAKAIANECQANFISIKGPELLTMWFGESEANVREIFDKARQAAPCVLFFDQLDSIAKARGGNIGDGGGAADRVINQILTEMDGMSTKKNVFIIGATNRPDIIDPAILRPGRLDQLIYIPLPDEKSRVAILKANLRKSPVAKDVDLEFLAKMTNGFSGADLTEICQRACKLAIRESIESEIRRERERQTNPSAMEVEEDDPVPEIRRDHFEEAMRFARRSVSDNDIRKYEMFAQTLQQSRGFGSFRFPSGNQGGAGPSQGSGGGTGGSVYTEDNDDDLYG

wild-type p97 = wild-type p97 (Homo sapiens, UniProt P55072); experiment: ATPase assay, wild type p97; type: biochemical
wild-type p97, sequence (P55072 whole entry): as the sequence (P55072 whole entry E578Q) above, with Q578E counted along it
Summary of the method: (§1)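 Human p97 (WT or the Walker B mutant named), 25 nM monomer, in 50 mM Tris pH 7.4, 20 mM MgCl2, 1 mM EDTA, 0.5 mM TCEP, 0.01% Triton X-100 and 200 μM ATP. An initial 4-dose titration (30, 10, 3.3, 1.1 μM) was run in triplicate, then an 8-dose titration (30 down to 0.04 μM, plus 0). ATPase activity was read with Biomol Green reagent.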

p97-p47 complex [3] = molecular target: T1, p97-p47 complex; experiment: ATPase assay, p97-p47 complex; type: biochemical
Summary of the method: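 The p97-p47 complex was formed by adding p47 to 400 nM final with human p97 at 25 nM monomer. Buffer was 50 mM Tris pH 7.4, 20 mM MgCl2, 1 mM EDTA, 0.5 mM TCEP, 0.01% Triton X-100 and 200 μM ATP. Titrations were 4-dose in triplicate (30–1.1 μM), then 8-dose (30–0.04 μM, plus 0). Activity was detected with Biomol Green reagent.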

D2-active mutant (E305Q) = D2-active mutant (E305Q) (Homo sapiens, UniProt P55072, E305Q); experiment: ATPase assay, D2-active Walker B mutant; type: biochemical
D2-active mutant (E305Q), sequence (P55072 whole entry E305Q): as the sequence (P55072 whole entry E578Q) above, with E305Q, Q578E counted along it
Summary of the method: as §1

D1-active mutant (E578Q) [4] = molecular target: T2, D1-active mutant (E578Q); experiment: ATPase assay, D1-active Walker B mutant; type: biochemical
Summary of the method: as §1

T1 sequence (P55072 whole entry): as the sequence (P55072 whole entry E578Q) above, with Q578E counted along it
T1 sequence (Q9UNZ2 whole entry partner): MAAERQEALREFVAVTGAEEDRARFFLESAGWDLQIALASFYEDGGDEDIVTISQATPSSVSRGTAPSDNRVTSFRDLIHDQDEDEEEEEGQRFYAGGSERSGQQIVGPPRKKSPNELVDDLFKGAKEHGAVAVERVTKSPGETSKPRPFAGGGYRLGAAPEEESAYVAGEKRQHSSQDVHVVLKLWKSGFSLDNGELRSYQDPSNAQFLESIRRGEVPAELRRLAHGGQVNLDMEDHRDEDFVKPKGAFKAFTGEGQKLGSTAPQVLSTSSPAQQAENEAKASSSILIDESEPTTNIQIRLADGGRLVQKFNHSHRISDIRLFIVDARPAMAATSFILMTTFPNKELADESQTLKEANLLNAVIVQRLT

| SMILES | inhibition of the p97-p47 complex compared to p97 alone, in words (p97-p47 complex [1]) | fold decrease in potency caused by p47 (p97-p47 complex versus p97) (p97-p47 complex [1]) | domain selectivity D1 versus D2, in words (D1-active mutant (E578Q) [2]) | IC50 (wild-type p97) [µM] | IC50 (p97-p47 complex [3]) [µM] | IC50 (D2-active mutant (E305Q)) [µM] | fold increase of IC50 against the D2-active mutant (E305Q) compared to WT p97 (D2-active mutant (E305Q); 200 μM ATP) [fold] | selectivity toward the D2 domain (D2-active mutant (E305Q); D2 versus D1) [fold] | IC50 (D1-active mutant (E578Q) [4]) [µM] | fold increase of IC50 against the D1-active mutant (E578Q) compared to WT p97 (D1-active mutant (E578Q) [4]; 200 μM ATP) [fold] | domain selectivity D1 versus D2 (E578Q versus E305Q mutants), in words (D1-active mutant (E578Q) [4]; 8-dose titration, Figure 3 / Table S1) |
| --- | --- | --- | --- | --- | --- | --- | --- | --- | --- | --- | --- |
| COc1cccc2c(NCc3ccccc3)nc(-n3c(N)nc4ccccc43)nc12 [ML240] | less inhibition of the p97-p47 complex | ~ 50 fold | selectively inhibit D2 | – | – | – | – | – | – | – | – |
| c1ccc(CNc2nc(NCc3ccccc3)c3ccccc3n2)cc1 [DBeQ, N2,N4-dibenzylquinazoline-2,4-diamine] | – | – | inhibit both the D1 and D2 ATPase domains | 5.4 | 12.3 | 7.6 | 1.4 | 3 | 13.1 | 2.4 | – |
| c1ccc(CNc2nc(N3CCOc4ccccc43)nc3c2CCCC3)cc1 [ML241] | less inhibition of the p97-p47 complex | ~ 50 fold | selectively inhibit D2 | – | – | – | – | – | – | – | – |
| Cc1cc(OCc2nnc(SC3CCCC3)n2-c2cccnc2)ccc1-c1ccc(S(C)(=O)=O)cc1 [NMS-873] | – | – | inhibit both the D1 and D2 ATPase domains | – | – | – | – | – | – | – | inhibited the ATPase activity of both the D1 and D2 domains |

Source: PMC4280364 (ChemMedChem, 2014)
